Data on seven compounds can be found in ChEMBL document CHEMBL1833867, “Conformationally constrained analogs of BAY 59-3074 as novel cannabinoid receptor ligands” (Bioorg Med Chem Lett, 2011).

Assay [1] in a line: Selectivity ratio of Ki for rat cannabinoid CB1 receptor to Ki for human cannabinoid CB2 receptor.
Assay [2] addresses Cannabinoid receptor 2 (Homo sapiens, UniProt P34972). Kind of assay: Displacement of [3H]CP55940 from human cannabinoid CB2 receptor.
The target in the next assay is Cannabinoid receptor 1 (Rattus norvegicus, UniProt P20272). Kind of assay: Displacement of [3H]CP55940 from rat cannabinoid CB1 receptor.
Cannabinoid receptor 1, sequence (P20272 whole entry): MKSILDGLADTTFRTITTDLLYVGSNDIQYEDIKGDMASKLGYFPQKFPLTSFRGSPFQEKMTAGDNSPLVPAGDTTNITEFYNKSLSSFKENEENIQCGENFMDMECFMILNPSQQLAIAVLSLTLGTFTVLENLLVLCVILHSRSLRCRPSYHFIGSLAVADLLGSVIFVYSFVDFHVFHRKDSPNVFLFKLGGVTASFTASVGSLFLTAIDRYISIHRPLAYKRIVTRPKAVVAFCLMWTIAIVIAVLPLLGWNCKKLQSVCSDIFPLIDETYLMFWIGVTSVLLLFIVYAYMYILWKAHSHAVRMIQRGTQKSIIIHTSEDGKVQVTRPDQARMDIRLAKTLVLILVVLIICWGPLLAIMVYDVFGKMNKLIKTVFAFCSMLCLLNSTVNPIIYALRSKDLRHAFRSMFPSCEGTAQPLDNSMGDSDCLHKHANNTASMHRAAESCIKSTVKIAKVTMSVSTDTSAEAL
The target of assay [3] is Cannabinoid receptor 2 (Mus musculus, UniProt P47936). Kind of assay: Displacement of [3H]CP55940 from mouse cannabinoid CB2 receptor.
Cannabinoid receptor 2 (Mus musculus, UniProt P47936), sequence (P47936 whole entry): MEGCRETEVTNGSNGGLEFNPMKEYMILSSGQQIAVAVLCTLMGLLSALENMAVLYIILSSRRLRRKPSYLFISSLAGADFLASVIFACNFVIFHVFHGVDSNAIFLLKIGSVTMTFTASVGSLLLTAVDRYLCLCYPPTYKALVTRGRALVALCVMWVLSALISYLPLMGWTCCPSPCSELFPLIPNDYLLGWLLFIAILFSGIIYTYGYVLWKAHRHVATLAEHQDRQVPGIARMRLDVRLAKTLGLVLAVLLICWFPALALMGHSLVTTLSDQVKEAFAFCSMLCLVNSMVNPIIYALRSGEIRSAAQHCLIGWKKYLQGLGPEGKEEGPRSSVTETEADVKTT
A short description of assay [4]: Binding affinity to CB receptor in rat brain membranes. The assay is classed as cell membranes. In outline:
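Radioligand competition binding at rat CB1, displacing [3H]CP55,940.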

Cannabinoid receptor 2 (Homo sapiens, UniProt P34972), sequence (P34972 whole entry): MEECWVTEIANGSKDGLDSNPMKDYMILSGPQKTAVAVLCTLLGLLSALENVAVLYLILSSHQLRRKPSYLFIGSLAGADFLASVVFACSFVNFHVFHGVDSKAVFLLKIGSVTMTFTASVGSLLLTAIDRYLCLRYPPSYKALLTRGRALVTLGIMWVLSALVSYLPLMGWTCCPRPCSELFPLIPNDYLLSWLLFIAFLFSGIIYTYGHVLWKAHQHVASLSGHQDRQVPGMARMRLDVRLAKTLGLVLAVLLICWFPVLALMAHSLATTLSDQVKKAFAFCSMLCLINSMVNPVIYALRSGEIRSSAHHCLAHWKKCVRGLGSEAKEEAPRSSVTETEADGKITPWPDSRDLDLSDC

For the compound `N#Cc1c(Oc2cccc(OS(=O)(=O)CCCC(F)(F)F)c2)cccc1C(F)(F)F`, in assay [1], the Ratio Ki turned out to be 1.21.

With `N#Cc1c(C(F)(F)F)ccc2c1Oc1c(cccc1OS(=O)(=O)CCCC(F)(F)F)C2`, in assay [1], the Ratio Ki stood at 12.4. The Ki at Cannabinoid receptor 2 [2] is 1160 nM; on Cannabinoid receptor 1, 14400 nM; on Cannabinoid receptor 2 [3] it was 1130 nM.

For the compound `N#Cc1c(C(F)(F)F)ccc2c1oc1ccc(OS(=O)(=O)CCCC(F)(F)F)cc12`, in assay [1], the Ratio Ki was 0.76. Further, the results for the Ki on Cannabinoid receptor 2 [2], at Cannabinoid receptor 1 and at Cannabinoid receptor 2 [3] were 3290 nM, 2530 nM and 1710 nM, respectively.

Turning to `N#Cc1c(C(F)(F)F)ccc2c1oc1c(OS(=O)(=O)CCCC(F)(F)F)cccc12`, the Ratio Ki in assay [1] came to 9. For the same compound, the Ki at Cannabinoid receptor 2 [2] is 253 nM; on Cannabinoid receptor 1, 2280 nM; at Cannabinoid receptor 2 [3], 410 nM.

In turn, `O=S(=O)(CCCC(F)(F)F)Oc1cccc(Oc2cccc3c2C[C@H](CO)C3)c1` came in with a Ki in assay [4] of 0.46 nM.

With `N#Cc1c(C(F)(F)F)ccc2c1oc1cc(OS(=O)(=O)CCCC(F)(F)F)ccc12`, in assay [1], the Ratio Ki is 3.35. The Ki at Cannabinoid receptor 2 [2] worked out at 317 nM; at Cannabinoid receptor 1, 1060 nM; at Cannabinoid receptor 2 [3], 339 nM.

Consider `N#Cc1c(C(F)(F)F)ccc2c1oc1cccc(OS(=O)(=O)CCCC(F)(F)F)c12`, for which the Ratio Ki in assay [1] turned out to be 1.05. Further, the Ki at Cannabinoid receptor 2 [2] stood at 1810 nM; at Cannabinoid receptor 1 it was 1900 nM; at Cannabinoid receptor 2 [3] it was 676 nM.
